Assay results from ChEMBL document CHEMBL1129355, “Synthesis of 3 beta-aryl-8-azabicyclo[3.2.1]octanes with high binding affinities and selectivities for the serotonin transporter site” (J Med Chem, 1996).

Assays:
[1] = target: Sodium-dependent dopamine transporter (Rattus norvegicus, UniProt P23977); assay: Displacement of [125I]RTI-55 from dopamine transporter of rat brain membranes; format: cell membranes, Membrane
In short: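 Rat striatal membranes (0.5 mg original wet weight) with 10 pM [125I]RTI-55. Nonspecific binding defined with a 1 μM tropane analog. Displacement curves used 7-10 unlabeled-analog concentrations. IC50 was reported because binding is multiphasic. Mean ± SEM of at least three experiments, each in triplicate.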

[2] = target: Norepinephrine transporter (Rattus norvegicus, UniProt Q9WTR4); assay: Displacement of [3H]-nisoxatine from Norepinephrine transporter of rat forebrain membrane; format: tissue-based, Brain
Norepinephrine transporter, sequence (Q9WTR4 whole entry): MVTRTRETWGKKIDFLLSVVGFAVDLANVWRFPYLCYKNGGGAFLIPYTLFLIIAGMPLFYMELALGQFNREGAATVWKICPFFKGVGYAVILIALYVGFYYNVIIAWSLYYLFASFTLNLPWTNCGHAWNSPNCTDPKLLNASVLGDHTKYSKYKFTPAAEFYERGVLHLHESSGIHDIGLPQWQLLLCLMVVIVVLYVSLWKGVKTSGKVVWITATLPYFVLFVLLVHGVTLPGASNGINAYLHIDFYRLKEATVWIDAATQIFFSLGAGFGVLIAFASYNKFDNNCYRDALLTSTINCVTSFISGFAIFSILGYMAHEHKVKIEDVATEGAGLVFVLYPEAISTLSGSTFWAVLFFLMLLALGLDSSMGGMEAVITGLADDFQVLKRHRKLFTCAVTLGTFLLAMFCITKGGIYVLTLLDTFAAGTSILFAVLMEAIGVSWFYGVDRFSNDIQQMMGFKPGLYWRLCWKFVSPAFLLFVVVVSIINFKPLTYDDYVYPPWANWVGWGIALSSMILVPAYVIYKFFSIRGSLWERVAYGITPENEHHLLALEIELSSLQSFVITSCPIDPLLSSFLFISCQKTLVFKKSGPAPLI

[3] = target: Sodium-dependent serotonin transporter (Rattus norvegicus, UniProt P31652); assay: Displacement of [3H]paroxetine from Serotonin transporter of rat frontal cortex membrane; format: tissue-based
Sodium-dependent serotonin transporter, sequence (P31652 whole entry): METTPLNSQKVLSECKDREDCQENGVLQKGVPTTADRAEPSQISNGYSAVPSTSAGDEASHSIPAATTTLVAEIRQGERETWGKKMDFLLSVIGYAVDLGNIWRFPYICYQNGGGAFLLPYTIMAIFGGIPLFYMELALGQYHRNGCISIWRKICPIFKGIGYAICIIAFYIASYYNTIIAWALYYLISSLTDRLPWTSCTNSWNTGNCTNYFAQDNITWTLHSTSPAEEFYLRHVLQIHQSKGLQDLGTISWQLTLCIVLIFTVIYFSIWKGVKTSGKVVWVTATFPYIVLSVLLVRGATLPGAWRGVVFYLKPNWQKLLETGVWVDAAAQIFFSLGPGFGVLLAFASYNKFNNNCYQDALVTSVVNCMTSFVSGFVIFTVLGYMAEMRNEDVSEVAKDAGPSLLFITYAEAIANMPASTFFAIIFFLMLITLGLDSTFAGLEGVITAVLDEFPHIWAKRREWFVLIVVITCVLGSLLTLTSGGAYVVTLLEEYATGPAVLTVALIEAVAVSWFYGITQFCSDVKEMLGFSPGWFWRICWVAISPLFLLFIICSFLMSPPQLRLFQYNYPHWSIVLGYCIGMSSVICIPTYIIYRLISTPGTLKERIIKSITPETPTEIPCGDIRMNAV
In short: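 Rat frontal cortex membranes (50 mg original wet weight) with 0.4 nM [3H]paroxetine. Nonspecific binding defined with 10 μM fluoxetine. Displacement curves used 7-10 unlabeled-analog concentrations. Ki came from the Cheng-Prusoff equation. Mean ± SEM of at least three experiments, each in triplicate.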

[4] = target: Monoamine transporters; serotonin & dopamine (Rattus norvegicus) (UniProt P31652+P23977); assay: Relative affinity for dopamine and Serotonin transporters; format: protein assay
Monoamine transporters; serotonin & dopamine (Rattus norvegicus), sequence (P23977 whole entry, looked up): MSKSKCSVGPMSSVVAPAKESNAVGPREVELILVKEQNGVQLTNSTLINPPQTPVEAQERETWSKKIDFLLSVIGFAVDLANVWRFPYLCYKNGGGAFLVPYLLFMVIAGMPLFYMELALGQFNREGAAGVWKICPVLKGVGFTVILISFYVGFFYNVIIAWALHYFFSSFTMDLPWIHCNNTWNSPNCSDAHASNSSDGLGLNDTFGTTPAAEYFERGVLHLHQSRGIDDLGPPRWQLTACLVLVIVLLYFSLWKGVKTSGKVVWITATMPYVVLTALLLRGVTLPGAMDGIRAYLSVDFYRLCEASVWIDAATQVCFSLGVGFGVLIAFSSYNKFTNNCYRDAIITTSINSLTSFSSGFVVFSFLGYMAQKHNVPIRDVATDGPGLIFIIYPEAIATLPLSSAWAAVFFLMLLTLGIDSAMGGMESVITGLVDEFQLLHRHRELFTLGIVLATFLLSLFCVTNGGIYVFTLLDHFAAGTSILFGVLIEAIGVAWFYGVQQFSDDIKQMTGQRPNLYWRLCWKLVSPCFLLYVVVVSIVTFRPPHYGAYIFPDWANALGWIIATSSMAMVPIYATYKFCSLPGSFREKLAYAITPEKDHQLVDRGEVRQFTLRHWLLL
Monoamine transporters; serotonin & dopamine (Rattus norvegicus), sequence (P31652 whole entry, looked up): as the sequence (P31652 whole entry) above
In short: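 Ratio of DAT IC50 ([125I]RTI-55, rat striatum) to SERT Ki ([3H]paroxetine, rat frontal cortex), each from displacement curves of 7-10 concentrations. Triplicate runs, at least three experiments.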

Sodium-dependent dopamine transporter, sequence (P23977 whole entry): as the sequence (P23977 whole entry, looked up) above

Compound CCC(=O)C1C2CCC(CC1c1ccc3ccccc3c1)N2 (configuration not stated) has an IC50 [1] of 0.036 µM, a Ki [2] of 0.44 µM and a Ki [3] of 0.00022 µM.

With CCC(=O)C1C(c2ccc3ccccc3c2)CC2CCC1N2C (configuration not stated) the Ki [2] was 0.0029 µM and the Ratio [4] was 0.31.

In the case of C=Cc1ccc(C2CC3CCC(C2C(=O)CC)N3C)cc1 (configuration not stated), the IC50 [1] is reported as 0.0009 µM, the Ki [2] is reported as 0.078 µM and the Ratio [4] is reported as 0.28. It also gave a Ki [3] of 0.0032 µM.

With CCC(=O)C1C(c2ccc(C3CCCCC3)cc2)CC2CCC1N2C (configuration not stated) the IC50 [1] was 0.32 µM, the Ki [2] was > 10 µM and the Ratio [4] was 3.3. The Ki [3] was 0.097 µM.

For C=C(C)c1ccc(C2CC3CCC(C2C(=O)CC)N3C)cc1 (configuration not stated), the IC50 [1] was 0.0072 µM, the Ki [2] was 0.794 µM and the Ratio [4] was 8.8. The Ki [3] was 0.00082 µM.

In the case of C=C(C)c1ccc(C2CC3CCC(N3)C2C(=O)CC)cc1 (configuration not stated), the IC50 [1] is reported as 0.016 µM, the Ki [2] is reported as 0.094 µM and the Ratio [4] is reported as 150. It also gave a Ki [3] of 0.00011 µM.

C=Cc1ccc(C2CC3CCC(N3)C2C(=O)CC)cc1 (configuration not stated) gave an IC50 [1] of 0.0015 µM, a Ki [2] of 0.0109 µM and a Ratio [4] of 4.7. The Ki [3] was 0.00032 µM.

Compound CCC(=O)C1C(c2ccc(C)cc2)CC2CCC1N2C (configuration not stated) has a Ki [2] of 0.16 µM and a Ratio [4] of 0.063.

In the case of CCC(=O)C1C2CCC(CC1c1ccc(C)cc1)N2 (configuration not stated), the IC50 [1] is reported as 0.0047 µM, the Ki [2] is reported as 0.0055 µM and the Ratio [4] is reported as 0.25. The Ki [3] was 0.019 µM.

CCC(=O)C1C2CCC(CC1c1ccc(C3CCCCC3)cc1)N2 (configuration not stated) was tested, and the IC50 [1] was 0.49 µM, the Ki [2] was 4.3 µM and the Ratio [4] was 5.8. The Ki [3] was 0.085 µM.

With CCC(=O)C1C2CCC(CC1c1ccc(C(C)C)cc1)N2 (configuration not stated) the IC50 [1] was 0.54 µM, the Ki [2] was 0.15 µM and the Ratio [4] was 72. For the same compound, the Ki [3] was 0.0053 µM.

With CCC(=O)C1C(c2ccc(C(CC)CC)cc2)CC2CCC1N2C (configuration not stated) the IC50 [1] was 0.27 µM, the Ki [2] was > 10 µM and the Ratio [4] was 0.5. It also gave a Ki [3] of 0.54 µM.

In the case of CCC(=O)C1C2CCC(CC1c1ccc(C(CC)CC)cc1)N2 (configuration not stated), the IC50 [1] is reported as 0.19 µM, the Ki [2] is reported as 5.1 µM and the Ratio [4] is reported as 1.27. The Ki [3] was 0.15 µM.
